Laboratory results reported in ChEMBL document CHEMBL3621043, “Discovery and Optimization of Novel, Selective Histone Methyltransferase SET7 Inhibitors by Pharmacophore- and Docking-Based Virtual Screening” (J Med Chem, 2015).
Activity calls are given as the source filed them. The calls are words filed in the database; no cut-off is given here.

Legend:
[1] = target: T1, Histone-lysine N-methyltransferase SETD7 (Homo sapiens, UniProt Q8WTS6); experiment: Competitive inhibition of SET7 (unknown origin) after 60 mins by AlphaLISA method in presence of SAM
T1 sequence (Q8WTS6 whole entry): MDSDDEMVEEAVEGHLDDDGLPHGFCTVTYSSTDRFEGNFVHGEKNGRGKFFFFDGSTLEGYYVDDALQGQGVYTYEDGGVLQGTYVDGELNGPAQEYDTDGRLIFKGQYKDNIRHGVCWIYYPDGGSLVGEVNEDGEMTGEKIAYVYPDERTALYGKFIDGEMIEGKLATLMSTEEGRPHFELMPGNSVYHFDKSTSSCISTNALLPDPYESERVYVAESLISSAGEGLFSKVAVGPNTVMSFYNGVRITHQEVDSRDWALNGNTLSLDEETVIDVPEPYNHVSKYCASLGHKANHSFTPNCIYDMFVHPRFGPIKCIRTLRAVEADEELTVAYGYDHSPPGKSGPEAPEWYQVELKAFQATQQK

[2] = tested on: HL-60; experiment: cells; conditions: Homo sapiens, HL-60, 120 h
[3] = target: T2, Histone-lysine N-methyltransferase EHMT2 (Homo sapiens) (UniProt Q96KQ7); experiment: Inhibition of G9a (unknown origin) at 100 uM preincubated for 15 mins followed by substrate addition measured after 60 mins by AlphaLISA method relative to control
T2 sequence (whole entry): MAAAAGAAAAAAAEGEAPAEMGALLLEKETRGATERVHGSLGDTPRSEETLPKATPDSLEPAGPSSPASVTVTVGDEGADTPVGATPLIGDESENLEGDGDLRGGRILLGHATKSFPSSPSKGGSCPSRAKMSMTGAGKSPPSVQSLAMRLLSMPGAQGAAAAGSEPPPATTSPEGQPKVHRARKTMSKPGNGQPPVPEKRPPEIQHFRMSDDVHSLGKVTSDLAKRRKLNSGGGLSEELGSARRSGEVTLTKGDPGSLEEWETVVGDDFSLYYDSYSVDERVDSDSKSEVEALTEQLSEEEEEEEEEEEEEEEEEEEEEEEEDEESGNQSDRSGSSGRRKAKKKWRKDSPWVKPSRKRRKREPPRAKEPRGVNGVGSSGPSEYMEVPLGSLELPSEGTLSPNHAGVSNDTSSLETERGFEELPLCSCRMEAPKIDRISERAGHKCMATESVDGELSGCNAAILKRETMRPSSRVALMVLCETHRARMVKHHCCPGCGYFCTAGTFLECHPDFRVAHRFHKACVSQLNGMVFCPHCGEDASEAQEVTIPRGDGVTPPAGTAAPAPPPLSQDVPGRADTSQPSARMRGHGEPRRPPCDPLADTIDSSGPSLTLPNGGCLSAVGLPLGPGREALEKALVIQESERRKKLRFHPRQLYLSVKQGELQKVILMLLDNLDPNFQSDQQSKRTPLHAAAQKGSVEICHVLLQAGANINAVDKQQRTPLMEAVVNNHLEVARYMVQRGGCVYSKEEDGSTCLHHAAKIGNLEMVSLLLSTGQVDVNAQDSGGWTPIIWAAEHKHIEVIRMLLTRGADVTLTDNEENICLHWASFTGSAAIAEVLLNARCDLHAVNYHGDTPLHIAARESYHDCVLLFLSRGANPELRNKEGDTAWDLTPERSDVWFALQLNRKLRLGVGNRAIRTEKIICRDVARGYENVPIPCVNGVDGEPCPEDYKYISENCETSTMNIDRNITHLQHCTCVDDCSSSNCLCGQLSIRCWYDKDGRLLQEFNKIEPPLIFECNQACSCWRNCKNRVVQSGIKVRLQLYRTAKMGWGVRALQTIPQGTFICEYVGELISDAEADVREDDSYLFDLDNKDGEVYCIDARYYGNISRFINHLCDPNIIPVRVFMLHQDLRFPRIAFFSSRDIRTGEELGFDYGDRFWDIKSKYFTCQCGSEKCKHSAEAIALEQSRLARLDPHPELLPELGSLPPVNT
Method in brief: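 AlphaLISA in modified Tris buffer: compounds (DMSO) with enzyme 15 min at room temperature, then substrate mix added for 60 min at room temperature. Acceptor and donor bead mix added for 60 min in subdued light, then Alpha signal read.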

[4] = target: DNA (cytosine-5)-methyltransferase 1 (Homo sapiens) (UniProt P26358); experiment: Inhibition of DNMT1 (unknown origin) using poly(dI-DC) as substrate at 100 uM preincubated for 15 mins followed by substrate and [3H]SAM addition measured after 120 mins by microbeta counting analysis relative to control
Method in brief: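 Radioactive methylation assay in modified Tris buffer with poly(dI-dC) substrate. Enzyme held 15 min at room temperature, then substrate and [3H]-SAM added. Reaction run 120 min at 37 °C, then moved to 0.5% PEI-pretreated filter plates, washed with water under vacuum and counted. Maximum = enzyme plus substrate; minimum = substrate only.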

[5] = tested on: MCF7; experiment: cells; conditions: Homo sapiens, MCF7, 120 h
[6] = target: DNMT3A2/3L complex (Homo sapiens) (UniProt Q9Y6K1+Q9UJW3); experiment: Inhibition of DNMT3A/3L (unknown origin) using IDT-01 sequence 1/IDT-01 sequence 2 as substrate at 100 uM preincubated for 15 mins followed by substrate addition measured after 4 hrs by liquid scintillation counting analysis relative to control; type: protein-complex assay
Method in brief: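 Radioactive methylation assay in modified Tris buffer with IDT-01 Sequence 1 and Sequence 2 as substrates. Enzyme preincubated 15 min at room temperature before substrate added. After 4 h at room temperature, stopped with cold SAM, then transferred to FlashPlate and read by liquid scintillation counting.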

[7] = tested on: SUD4; experiment: Cytotoxicity against human SU-DHL4 cells assessed as inhibition of cell proliferation after 120 hrs by alamar blue assay; type: functional, cell-based
Method in brief: (§1)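 Cells seeded at approximately 2*10^4 per well in 100 µL medium, grown overnight, then exposed for about 120 h to 0–100 µM in DMSO. MCF7 and HCT116 read by MTT: 2 h at 37 °C, crystals dissolved in DMSO, absorbance 490 nm with 630 nm reference. HL60, MV4-11 and DHL4 read by alamarBlue, fluorescence ex 544/em 590 nm. Signals normalized to control wells.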

[8] = tested on: MV4-11; experiment: Cytotoxicity against human MV4-11 cells assessed as inhibition of cell proliferation after 120 hrs by alamar blue assay; type: functional, cell-based; method in brief: as §1
[9] = target: Histone-lysine N-methyltransferase EZH2 (Homo sapiens) (UniProt Q15910); experiment: Inhibition of EZH2 (unknown origin) using H3K27me peptide as substrate at 100 uM preincubated for 15 mins followed by substrate/[3H]SAM addition by liquid scintillation counting analysis relative to control
Method in brief: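 Enzyme in modified Tris buffer, 15 min at room temperature, then H3K27me peptide plus [3H]-SAM added to start. Stopped with cold SAM (final 0.5 mM), transferred to FlashPlate for at least 1 h at room temperature, washed with water/0.1% Tween-20, then scintillation counting.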

[10] = target: Histone-lysine N-methyltransferase, H3 lysine-36 specific (Homo sapiens) (UniProt Q96L73); experiment: Inhibition of NSD1 (unknown origin) at 100 uM preincubated for 15 mins followed by substrate/[3H]-SAM addition measured after 4 hrs by liquid scintillation counting analysis relative to control
Method in brief: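 Enzyme in modified Tris buffer, 15 min at room temperature, then substrate and [3H]-SAM added. After 4 h, cold SAM stop, transfer to PEI-pretreated GF/B filter plate, water washes under vacuum, then scintillation counting.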

[11] = target: Histone-lysine N-methyltransferase, H3 lysine-79 specific (Homo sapiens) (UniProt Q8TEK3); experiment: Inhibition of DOT1L (unknown origin) at 100 uM preincubated for 15 mins followed by oligonucleosomes/SAM addition measured after 30 mins by AlphaLISA method relative to control
[12] = tested on: HCT-116; experiment: Cytotoxicity against human HCT116 cells assessed as inhibition of cell proliferation after 120 hrs by MTT assay
[13] = target: T3, N-lysine methyltransferase KMT5A (Homo sapiens) (UniProt Q9NQR1); experiment: Inhibition of SETD8 (unknown origin) at 100 uM preincubated for 15 mins measured after 120 mins by microbeta counting analysis in presence of [3H]-SAM relative to control
T3 sequence (whole entry): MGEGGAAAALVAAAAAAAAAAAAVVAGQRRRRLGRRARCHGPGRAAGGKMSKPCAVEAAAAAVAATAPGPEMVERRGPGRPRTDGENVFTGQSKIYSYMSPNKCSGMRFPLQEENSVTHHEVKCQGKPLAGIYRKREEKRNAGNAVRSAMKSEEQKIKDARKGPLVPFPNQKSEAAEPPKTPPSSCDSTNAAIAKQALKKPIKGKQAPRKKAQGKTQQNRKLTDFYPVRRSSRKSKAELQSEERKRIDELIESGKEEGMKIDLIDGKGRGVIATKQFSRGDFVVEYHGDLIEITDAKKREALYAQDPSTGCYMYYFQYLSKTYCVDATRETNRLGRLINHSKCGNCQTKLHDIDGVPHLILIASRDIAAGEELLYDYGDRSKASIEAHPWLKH
Method in brief: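 Compounds added in DMSO and enzyme held 15 min at room temperature in modified Tris buffer. Reaction started with peptide plus [3H]-SAM and stopped with cold SAM after 120 min. Transferred to streptavidin FlashPlate for at least 60 min, washed with water/0.1% Tween-20, then counted.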

[14] = target: T1, Histone-lysine N-methyltransferase SETD7; experiment: Inhibition of SET7 (unknown origin)
Method in brief: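 AlphaLISA: purified SET7 in modified Tris buffer 15 min at room temperature, compounds added in DMSO, then substrate solution added for 60 min. Acceptor and donor beads incubated 60 min at room temperature in the dark, then Alpha-mode read. Inhibition % = (Max−Signal)/(Max−Min)×100; low control received assay buffer instead of enzyme.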

Sequence of Histone-lysine N-methyltransferase, H3 lysine-36 specific (Homo sapiens) (Q96L73 whole entry): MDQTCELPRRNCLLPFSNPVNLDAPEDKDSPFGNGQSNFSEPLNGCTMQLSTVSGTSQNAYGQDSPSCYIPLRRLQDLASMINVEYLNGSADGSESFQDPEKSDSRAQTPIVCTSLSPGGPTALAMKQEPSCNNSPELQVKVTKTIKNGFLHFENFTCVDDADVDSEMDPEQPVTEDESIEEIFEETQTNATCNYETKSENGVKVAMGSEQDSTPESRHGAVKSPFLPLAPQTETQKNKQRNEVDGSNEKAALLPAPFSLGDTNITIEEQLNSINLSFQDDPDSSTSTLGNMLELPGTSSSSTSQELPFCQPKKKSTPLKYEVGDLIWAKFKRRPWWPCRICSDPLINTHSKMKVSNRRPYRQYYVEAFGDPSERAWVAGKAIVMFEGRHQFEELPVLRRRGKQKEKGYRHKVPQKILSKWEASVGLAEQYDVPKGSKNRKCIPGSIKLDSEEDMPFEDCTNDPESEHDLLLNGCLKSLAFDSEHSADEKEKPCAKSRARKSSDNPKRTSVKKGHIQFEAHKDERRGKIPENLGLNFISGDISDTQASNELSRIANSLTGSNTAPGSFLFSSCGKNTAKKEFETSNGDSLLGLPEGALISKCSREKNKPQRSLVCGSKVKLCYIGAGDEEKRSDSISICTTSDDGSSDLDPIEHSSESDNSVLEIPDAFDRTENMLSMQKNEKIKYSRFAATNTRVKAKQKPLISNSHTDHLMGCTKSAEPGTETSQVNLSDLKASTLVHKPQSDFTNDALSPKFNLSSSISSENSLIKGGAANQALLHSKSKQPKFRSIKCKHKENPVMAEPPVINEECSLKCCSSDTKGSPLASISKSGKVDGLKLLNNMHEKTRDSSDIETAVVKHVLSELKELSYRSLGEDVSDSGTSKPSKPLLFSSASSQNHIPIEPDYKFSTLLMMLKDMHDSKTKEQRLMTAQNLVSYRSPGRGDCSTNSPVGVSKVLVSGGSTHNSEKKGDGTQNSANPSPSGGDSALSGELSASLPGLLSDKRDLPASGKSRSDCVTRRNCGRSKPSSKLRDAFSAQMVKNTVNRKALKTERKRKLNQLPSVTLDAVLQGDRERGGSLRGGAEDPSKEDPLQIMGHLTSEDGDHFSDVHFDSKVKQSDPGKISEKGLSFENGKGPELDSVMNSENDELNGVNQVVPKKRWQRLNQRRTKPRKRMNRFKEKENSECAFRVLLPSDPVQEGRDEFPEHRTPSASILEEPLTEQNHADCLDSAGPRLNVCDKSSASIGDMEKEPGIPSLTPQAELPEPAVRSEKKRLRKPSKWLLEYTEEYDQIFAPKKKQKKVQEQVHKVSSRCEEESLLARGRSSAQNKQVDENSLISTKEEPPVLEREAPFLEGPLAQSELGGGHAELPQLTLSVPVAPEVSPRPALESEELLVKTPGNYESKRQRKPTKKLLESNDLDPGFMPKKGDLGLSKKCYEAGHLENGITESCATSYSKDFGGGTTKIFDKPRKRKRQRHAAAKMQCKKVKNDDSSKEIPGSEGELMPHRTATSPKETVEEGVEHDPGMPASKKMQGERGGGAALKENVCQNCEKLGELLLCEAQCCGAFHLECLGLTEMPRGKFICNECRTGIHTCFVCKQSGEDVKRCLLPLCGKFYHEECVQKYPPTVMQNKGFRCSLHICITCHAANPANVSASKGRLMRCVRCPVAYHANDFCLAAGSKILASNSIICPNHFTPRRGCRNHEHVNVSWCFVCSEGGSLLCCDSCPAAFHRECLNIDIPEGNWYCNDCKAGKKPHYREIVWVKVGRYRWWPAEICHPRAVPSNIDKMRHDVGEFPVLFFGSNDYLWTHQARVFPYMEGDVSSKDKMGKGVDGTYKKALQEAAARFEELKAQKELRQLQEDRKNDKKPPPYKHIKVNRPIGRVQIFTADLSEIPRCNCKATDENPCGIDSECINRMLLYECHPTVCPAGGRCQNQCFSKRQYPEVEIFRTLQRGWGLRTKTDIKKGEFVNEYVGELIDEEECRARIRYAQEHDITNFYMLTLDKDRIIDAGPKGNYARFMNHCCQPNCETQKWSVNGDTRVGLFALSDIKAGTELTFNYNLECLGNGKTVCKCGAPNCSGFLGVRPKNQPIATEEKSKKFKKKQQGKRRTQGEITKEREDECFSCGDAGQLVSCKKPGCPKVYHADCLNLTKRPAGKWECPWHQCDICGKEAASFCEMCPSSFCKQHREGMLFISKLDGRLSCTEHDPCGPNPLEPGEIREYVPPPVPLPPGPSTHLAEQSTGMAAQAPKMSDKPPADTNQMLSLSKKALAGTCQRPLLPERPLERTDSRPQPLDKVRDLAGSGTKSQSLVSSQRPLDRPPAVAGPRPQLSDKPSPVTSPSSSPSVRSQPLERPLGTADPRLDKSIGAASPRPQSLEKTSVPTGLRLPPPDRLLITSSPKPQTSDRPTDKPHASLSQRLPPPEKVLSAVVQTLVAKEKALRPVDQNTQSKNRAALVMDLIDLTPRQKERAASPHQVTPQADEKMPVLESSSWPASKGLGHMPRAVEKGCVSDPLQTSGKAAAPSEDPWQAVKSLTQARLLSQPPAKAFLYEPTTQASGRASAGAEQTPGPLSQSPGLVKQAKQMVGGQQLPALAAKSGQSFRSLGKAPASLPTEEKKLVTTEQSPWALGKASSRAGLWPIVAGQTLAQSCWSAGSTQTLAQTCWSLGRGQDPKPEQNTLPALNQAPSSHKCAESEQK
Sequence of DNA (cytosine-5)-methyltransferase 1 (Homo sapiens) (P26358 whole entry): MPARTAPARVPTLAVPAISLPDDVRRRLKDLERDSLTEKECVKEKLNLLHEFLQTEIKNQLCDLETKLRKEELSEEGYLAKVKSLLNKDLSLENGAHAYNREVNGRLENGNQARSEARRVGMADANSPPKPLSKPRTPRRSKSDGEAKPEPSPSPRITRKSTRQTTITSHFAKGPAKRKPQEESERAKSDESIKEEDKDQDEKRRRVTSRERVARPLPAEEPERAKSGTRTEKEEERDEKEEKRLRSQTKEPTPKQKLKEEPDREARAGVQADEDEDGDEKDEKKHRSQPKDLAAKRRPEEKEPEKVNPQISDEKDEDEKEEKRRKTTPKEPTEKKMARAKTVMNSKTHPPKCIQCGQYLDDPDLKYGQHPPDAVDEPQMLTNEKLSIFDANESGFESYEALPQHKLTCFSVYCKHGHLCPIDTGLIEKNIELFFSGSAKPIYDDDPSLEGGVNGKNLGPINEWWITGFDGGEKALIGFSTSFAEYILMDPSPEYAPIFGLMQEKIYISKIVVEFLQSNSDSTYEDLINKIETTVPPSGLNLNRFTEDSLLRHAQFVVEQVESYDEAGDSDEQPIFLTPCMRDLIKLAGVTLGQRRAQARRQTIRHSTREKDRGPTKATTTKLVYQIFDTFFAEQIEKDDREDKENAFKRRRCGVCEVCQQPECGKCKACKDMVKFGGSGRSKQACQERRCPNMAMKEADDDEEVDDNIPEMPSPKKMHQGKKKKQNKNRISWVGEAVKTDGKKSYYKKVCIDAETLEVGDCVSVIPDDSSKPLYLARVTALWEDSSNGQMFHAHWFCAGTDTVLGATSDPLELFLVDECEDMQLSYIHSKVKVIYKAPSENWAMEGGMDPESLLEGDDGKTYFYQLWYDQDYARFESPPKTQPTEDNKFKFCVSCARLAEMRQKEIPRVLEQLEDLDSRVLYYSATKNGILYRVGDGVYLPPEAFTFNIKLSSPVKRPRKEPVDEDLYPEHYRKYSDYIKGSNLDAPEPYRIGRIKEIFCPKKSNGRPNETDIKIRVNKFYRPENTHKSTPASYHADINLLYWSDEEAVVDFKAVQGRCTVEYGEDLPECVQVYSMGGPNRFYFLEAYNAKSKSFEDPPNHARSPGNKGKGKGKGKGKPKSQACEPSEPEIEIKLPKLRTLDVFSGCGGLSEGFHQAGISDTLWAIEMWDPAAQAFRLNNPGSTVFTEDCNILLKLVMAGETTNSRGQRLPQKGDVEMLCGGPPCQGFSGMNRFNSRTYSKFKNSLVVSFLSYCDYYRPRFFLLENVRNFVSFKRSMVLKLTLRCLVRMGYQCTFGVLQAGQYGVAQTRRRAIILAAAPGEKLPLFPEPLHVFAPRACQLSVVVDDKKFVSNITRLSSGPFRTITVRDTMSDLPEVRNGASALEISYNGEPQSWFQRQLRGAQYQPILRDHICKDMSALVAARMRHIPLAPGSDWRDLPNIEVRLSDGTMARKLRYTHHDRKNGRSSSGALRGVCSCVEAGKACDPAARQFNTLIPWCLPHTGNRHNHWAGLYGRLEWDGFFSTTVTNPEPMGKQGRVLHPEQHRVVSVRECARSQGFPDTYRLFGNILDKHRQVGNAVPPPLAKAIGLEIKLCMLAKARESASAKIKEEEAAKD
Sequence of Histone-lysine N-methyltransferase EZH2 (Homo sapiens) (Q15910 whole entry, looked up): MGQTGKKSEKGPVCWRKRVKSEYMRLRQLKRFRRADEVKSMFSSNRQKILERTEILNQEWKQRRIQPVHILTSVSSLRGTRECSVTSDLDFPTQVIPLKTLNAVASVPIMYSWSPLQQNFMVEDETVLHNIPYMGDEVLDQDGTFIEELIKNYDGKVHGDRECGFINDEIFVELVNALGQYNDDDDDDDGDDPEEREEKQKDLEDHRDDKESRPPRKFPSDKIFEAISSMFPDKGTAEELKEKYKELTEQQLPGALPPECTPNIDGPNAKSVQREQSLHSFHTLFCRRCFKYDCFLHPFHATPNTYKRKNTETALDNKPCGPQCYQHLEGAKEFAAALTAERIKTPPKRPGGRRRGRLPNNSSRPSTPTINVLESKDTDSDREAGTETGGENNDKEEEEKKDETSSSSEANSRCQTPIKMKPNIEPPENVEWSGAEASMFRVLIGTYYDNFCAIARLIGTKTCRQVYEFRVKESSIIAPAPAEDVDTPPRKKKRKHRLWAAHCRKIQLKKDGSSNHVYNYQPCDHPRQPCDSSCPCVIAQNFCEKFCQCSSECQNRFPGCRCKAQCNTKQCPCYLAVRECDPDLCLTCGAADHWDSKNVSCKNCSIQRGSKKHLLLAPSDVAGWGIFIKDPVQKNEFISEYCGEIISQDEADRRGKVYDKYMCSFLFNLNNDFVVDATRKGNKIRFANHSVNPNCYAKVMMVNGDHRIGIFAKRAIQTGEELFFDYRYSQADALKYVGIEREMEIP

O=C(Nc1cccc([N+](=O)[O-])c1)c1ccc2c(c1)OCO2
IC50 [1]: 61.7 µM

CCOC(=O)c1c(N)sc(C(=O)Nc2cccc([N+](=O)[O-])c2)c1C
IC50 [2]: 16.4 µM | inhibition [3]: -0.71% | inhibition [4]: 16.1% | IC50 [1]: 4.59 µM | IC50 [5]: 10.9 µM | inhibition [6]: -4.25% | inhibition [7]: inactive | inhibition [8]: Dose-dependent effect | inhibition [9]: 19.6% | inhibition [10]: 27.2% | inhibition [11]: -5.42% | inhibition [12]: inactive | inhibition [13]: 40.9%

CN1CCC(=C2c3ccccc3C=Cc3ccccc32)CC1 [CYPROHEPTADINE]
IC50 [14]: 20 µM

COC(=O)c1c(N)sc(C(=O)Nc2cccc([N+](=O)[O-])c2)c1C
inhibition [3]: 29.9% | inhibition [4]: 9.82% | IC50 [1]: 4.88 µM | inhibition [9]: 19.6% | inhibition [10]: 25.1% | inhibition [13]: 45.5%
